CHO parental Ca: ATP-evoked calcium signal inhibitors, parental CHO, primary screen, counter-screen for OX1R antagonist project, cell-based, fluorescence, Fluo-8 calcium dye | inhibition, % at 5.6 µM | parental CHO-K1, ATP-induced calcium, Fluo-8 fluorescence | AID 463079, 2010 | hit rate 0.63% among 330,000;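 active = inhibition above that plate's mean sample inhibition plus 3 SD, cut at about 26% in these data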
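Assay system: untransfected parental CHO cell line. Also added: ATP agonist challenge. Dosing: one dose, 5.6 µM nominal. Measured by: Fluo-8 fluorescence. Read-out: % inhibition. Benchmarks: ATP wells versus no-ATP DMSO wells. Repeats: no replicates.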
GPR7 antag: GPR7 receptor antagonists, primary screen, cell-based, fluorescence, single concentration | Neuropeptides B/W receptor type 1 (Homo sapiens), P48145 | GPR7-expressing cells, fluorescence antagonist assay | hit rate 1.1% among 290,000 | inhibition, % at 4.4 µM; in the data active = inhibition above about 16%, passing the limit was not always enough;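 also: cells stimulated with the agonist NPW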
MPTP block: mitochondrial permeability transition pore inhibitors, primary screen, biochemical, isolated mouse mitochondria, absorbance; hit rate 1.4% among 360,000; AID 602449, 2012; inhibition, % at 10 µM; Ca2+ swelling absorbance, 30 min;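 active = inhibition of 50% or more, scaled per plate between neutral and stimulator controls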
OX1R antag-1: antagonists of human orexin 1 receptor (OX1R) | Orexin/Hypocretin receptor type 1 (Homo sapiens), O43613 | OX1R-expressing cells, FRET antagonist read-out | inhibition, % at 6.6 µM | hit rate 1.8% among 330,000 | AID 485270, 2010; in the data active = inhibition mostly above about 38%, no sharp cut-off; inactive = mostly below about 40%
Target sequence (O43613 whole entry, looked up): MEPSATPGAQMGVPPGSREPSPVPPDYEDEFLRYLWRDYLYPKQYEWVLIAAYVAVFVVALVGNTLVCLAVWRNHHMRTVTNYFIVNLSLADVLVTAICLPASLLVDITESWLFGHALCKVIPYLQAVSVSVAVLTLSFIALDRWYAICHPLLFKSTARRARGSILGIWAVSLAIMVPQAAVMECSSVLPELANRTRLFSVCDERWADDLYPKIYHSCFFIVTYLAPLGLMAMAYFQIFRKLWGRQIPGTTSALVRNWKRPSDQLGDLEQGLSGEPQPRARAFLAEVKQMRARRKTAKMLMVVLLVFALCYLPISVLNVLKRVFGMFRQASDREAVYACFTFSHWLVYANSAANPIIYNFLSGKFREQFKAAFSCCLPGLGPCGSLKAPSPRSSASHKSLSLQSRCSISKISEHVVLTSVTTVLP
OX1R antag-2: OX1R (HCRTR1) antagonists, primary screen, fluorescence, CHO/OX1R cells, Fluo-8 calcium, orexin A; Orexin/Hypocretin receptor type 1 (Homo sapiens), O43613; Fluo-8 calcium fluorescence; inhibition, % at 5 µM; hit rate 0.43% among 330,000; AID 434989, 2010;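 active = inhibition above its plate's threshold, mean inhibition of all tested compounds on the plate plus 3 SD, cut at about 37% in these data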
Rh123 counter: fluorescence retest of MPTP screen hits in isolated mitochondria, single concentration; shares compounds with MPTP block; membrane potential, Rhodamine 123 fluorescence; inhibition, % at 10 µM; hit rate 78% among 5,000; AID 624504, 2012; in the data active = inhibition above about 22%
MPTP swell DR: mitochondrial permeability transition pore inhibitors, dose response, biochemical, absorbance, uHTS hits; isolated mitochondria swelling; hit rate 58% among 780; IC50, µM; AID 651561, 2012; shares compounds with MPTP block; in the data active = IC50 below about 20 µM
MPTP cs DR: fluorescent counter-screen in isolated mitochondria, dose response, counter-screen for MPTP inhibitor project, biochemical, fluorescence, uHTS hits. hit rate 49% among 780. shares compounds with MPTP block. isolated mitochondria counterscreen, fluorescence read-out. IC50, µM. AID 651564, 2012; in the data active = IC50 below about 80 µM
A number is an active result; . = inactive; / = no result shown. The list is not random: actives were taken first. Their share in the collection is about 3.8%.

SMILES	CHO parental Ca	GPR7 antag	MPTP block	OX1R antag-1	OX1R antag-2	Rh123 counter	others
O=C(Nc1ccc(Cl)cc1)Nc1ccc(N2CCOCC2)cc1	.	.	69	.	.	57
C=CCSC1=N/C(=C\c2cc(OCC)c(OC(C)=O)c([N+](=O)[O-])c2)C(=O)S1	.	.	98	.	.	63
COc1ccc(OCCOC(=O)c2[nH]c(C)c(C(C)=O)c2C)cc1	45	.	56	.	.	31
O=c1[nH]c(Sc2ccc([N+](=O)[O-])cc2[N+](=O)[O-])nc2ccccc12	.	/	.	.	.	/
COC(=O)[C@@]12C[C@@H](CC(=O)NCC3CCCCC3)C(=O)N(CCc3ccc(OC)c(OC)c3)C1=CCC(C)(C)C2	/	/	.	/	/	/
O=C(NCc1cccs1)c1ccc2sc(COCCO)nc2c1	/	/	.	/	/	/
NC(Cc1ccc(F)cc1)c1csc(Nc2ccc(C(F)(F)F)cn2)n1 (configuration not stated)	/	/	.	/	/	/
CCn1cc(C(=O)NC2CCCc3c2cnn3-c2cccc(C)c2C)cn1 (configuration not stated)	54	.	87	.	.	104
CCC(C)Sc1ccc(-c2nc3cnccn3c2NC2CCCCC2)cc1 (configuration not stated)	.	/	.	.	.	/
NC(N)=Nc1ccc(C=C2C=Cc3ccccc32)cc1	/	/	58.2	/	/	.	MPTP swell DR=3.68;MPTP cs DR=31.3
O=C(c1cc2nc(-c3ccc(F)cc3)cc(C(F)(F)F)n2n1)N1CCCCC1c1cccnc1 (configuration not stated)	41.9	.	90.2	.	.	90.0
Cc1ccc(F)cc1NC(=O)c1cnccn1	.	.	.	.	.	/
COc1ccc(/C=C/c2nc(-c3ccccc3O)n(-c3ccccc3)n2)cc1	.	.	.	.	.	/
Cc1sc(NC(=O)c2ccco2)c(C(c2ccc(F)cc2)N2CCN(C)CC2)c1C (configuration not stated)	.	.	82	.	.	.
O=C(Nc1nc(-c2ccccc2)cs1)c1ccc(Br)o1	.	.	81.5	.	.	20.6
COc1ccc2c(=O)c(-c3nc(C)cs3)coc2c1	.	.	.	.	.	/
CCOc1ccc(NC(=O)C(C)NC(=O)c2ccccc2Cl)cc1S(=O)(=O)N1CCCC1 (configuration not stated)	.	/	.	.	.	/
S=C(Nc1ccc(Cl)cc1Cl)Nn1cnnc1	.	.	.	.	.	/
NC(=O)/C(=C\c1ccccc1)NC(=O)c1ccc(NC(=O)c2ccccc2)cc1	.	.	.	.	.	/
N#CCCN1C(=O)C2(OCCO2)c2ccccc21	.	.	.	.	.	/
Cc1ccc(NC(=S)NCCSc2ccc(Cl)cc2)c(C)c1	.	.	81	.	.	87
CCc1cc(C(=O)Cc2ccc(F)cc2)c(O)cc1O	.	.	68	.	.	68
CCN(CC)CCCN1C(=O)C(O)=C(C(=O)c2cc3ccccc3o2)C1c1ccccn1 (configuration not stated)	.	.	.	.	.	/
CC(C)(C)c1ccc(S(=O)(=O)Nc2ccc(Cc3ccncc3)cc2)cc1	.	.	72.6	.	.	73.5
COC(=O)c1ccc(N2CCN(S(=O)(=O)c3ccc4ccccc4c3)CC2)c([N+](=O)[O-])c1	37.6	.	72.5	.	.	56.7
SMILES	CHO parental Ca	GPR7 antag	MPTP block	OX1R antag-1	OX1R antag-2	Rh123 counter	others
CC(C)n1c(=O)c2ccccc2n1Cc1cn(Cc2cccnc2)nn1	/	/	.	/	/	/
C=CCn1c(-c2cccs2)nc2ccccc21	.	.	.	.	.	/
C=C(C)CSc1nc2sc3c(c2c(=O)n1C1CCCCC1)CCN(C)C3	.	.	.	.	.	/
CCCc1ccc(Oc2cn[nH]c2-c2ccc(O)c(C)c2O)cc1	.	.	88.9	.	.	83.1
CC1(C)CC(=O)C2=C(C1)N1C(=C(C#N)C2c2ccc(Cl)cc2)N=C(N)c2ccccc21 (configuration not stated)	.	.	.	.	.	/
O=C(/C=C/c1cccs1)Nc1ccc([N+](=O)[O-])cc1	.	.	81	.	.	74
O=C(CN1c2ccccc2Sc2ccccc21)NNC(=S)Nc1ccc(Cl)cc1Cl	.	.	83	.	.	77
